Experimental data as given in ChEMBL document CHEMBL4304816, “A Novel Biphenyl-based Chemotype of Retinoid X Receptor Ligands Enables Subtype and Heterodimer Preferences” (ACS Med Chem Lett, 2019).
Activity calls are given as the source filed them. The rule behind the calls is not given here.

Legend:
Type in all cases: cell-based
[1] = Agonist activity at full-length human RXR/LXR expressed in HEK293T cells at 10 uM after 14 to 16 hrs by dual-glo luciferase reporter gene assay relative to untreated control; details: HEK-293T, read-out: Activity
Procedure, shortened: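 RXR:LXR or RXR:PPARγ heterodimer reporter assay with test compound alone. Activation expressed relative to 0.1% DMSO vehicle. Three independent experiments, each in duplicate; mean reported.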

[2] = biological target: T1, Retinoic acid receptor alpha (Homo sapiens) (UniProt P10276); experiment: Agonist activity at Gal4-LBD fused RARalpha (unknown origin) expressed in HEK293T cells at 10 uM after 14 to 16 hrs by dual-Glo luciferase assay
T1 sequence (whole entry): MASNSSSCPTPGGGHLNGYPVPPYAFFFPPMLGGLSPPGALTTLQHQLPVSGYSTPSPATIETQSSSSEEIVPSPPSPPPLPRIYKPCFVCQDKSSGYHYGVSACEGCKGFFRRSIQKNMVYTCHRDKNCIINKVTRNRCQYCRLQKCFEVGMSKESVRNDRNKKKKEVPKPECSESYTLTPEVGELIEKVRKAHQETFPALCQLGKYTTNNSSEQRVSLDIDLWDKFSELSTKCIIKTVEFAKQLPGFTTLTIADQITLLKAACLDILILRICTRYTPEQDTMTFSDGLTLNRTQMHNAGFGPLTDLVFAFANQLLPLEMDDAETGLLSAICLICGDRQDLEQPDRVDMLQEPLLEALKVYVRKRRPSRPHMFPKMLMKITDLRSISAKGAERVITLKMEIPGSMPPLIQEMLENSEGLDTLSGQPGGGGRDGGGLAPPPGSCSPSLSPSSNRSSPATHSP
Procedure, shortened: (§1)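 Gal4-hybrid reporter gene selectivity panel of related nuclear receptors (PPARα/β/γ, RARα/β/γ) in HEK293T cells. Activity is read as mean fold activation versus 0.1% DMSO vehicle, n ≥ 2.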

[3] = biological target: T2, Retinoic acid receptor gamma (Homo sapiens) (UniProt P13631); experiment: Agonist activity at Gal4-LBD fused RARgamma (unknown origin) expressed in HEK293T cells after at 10 uM 14 to 16 hrs by dual-Glo luciferase assay; procedure, shortened: as §1
T2 sequence (whole entry): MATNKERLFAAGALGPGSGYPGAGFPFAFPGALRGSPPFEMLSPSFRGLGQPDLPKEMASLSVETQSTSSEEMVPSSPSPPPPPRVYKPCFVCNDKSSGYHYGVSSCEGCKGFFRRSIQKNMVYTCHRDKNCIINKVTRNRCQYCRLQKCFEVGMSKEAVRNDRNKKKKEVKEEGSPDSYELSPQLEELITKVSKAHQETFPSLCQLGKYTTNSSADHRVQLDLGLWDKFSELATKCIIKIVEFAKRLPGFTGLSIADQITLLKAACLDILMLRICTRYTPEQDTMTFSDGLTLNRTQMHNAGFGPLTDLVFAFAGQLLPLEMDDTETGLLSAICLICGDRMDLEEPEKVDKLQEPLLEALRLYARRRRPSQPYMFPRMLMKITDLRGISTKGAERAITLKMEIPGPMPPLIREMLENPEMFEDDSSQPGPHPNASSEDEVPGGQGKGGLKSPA

[4] = biological target: T3, Peroxisome proliferator-activated receptor alpha (Homo sapiens) (UniProt Q07869); experiment: Agonist activity at Gal4-LBD fused PPARalpha (unknown origin) expressed in HEK293T cells at 10 uM after 14 to 16 hrs by dual-Glo luciferase assay; procedure, shortened: as §1
T3 sequence (whole entry): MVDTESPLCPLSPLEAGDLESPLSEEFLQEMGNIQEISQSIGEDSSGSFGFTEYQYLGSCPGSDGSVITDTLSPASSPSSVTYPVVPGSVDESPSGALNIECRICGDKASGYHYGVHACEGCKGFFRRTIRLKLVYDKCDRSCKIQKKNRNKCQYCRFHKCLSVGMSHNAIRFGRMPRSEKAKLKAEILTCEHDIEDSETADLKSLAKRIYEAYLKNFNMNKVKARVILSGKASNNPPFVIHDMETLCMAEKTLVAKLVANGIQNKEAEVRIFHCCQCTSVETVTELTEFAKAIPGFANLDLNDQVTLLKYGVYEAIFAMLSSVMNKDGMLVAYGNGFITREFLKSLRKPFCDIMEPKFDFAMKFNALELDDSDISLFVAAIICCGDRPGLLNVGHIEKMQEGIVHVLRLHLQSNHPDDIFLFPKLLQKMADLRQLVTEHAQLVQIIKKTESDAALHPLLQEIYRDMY

[5] = Agonist activity at full-length human RXR/LXR expressed in HEK293T cells at 10 uM after 14 to 16 hrs in presence of 1 uM T0901317 by dual-glo luciferase reporter gene assay relative to T0901317; details: HEK-293T, read-out: Activity
Procedure, shortened: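 Synergy format: the test compound was co-applied with the partner-receptor reference agonist at 1 μM, either T0901317 (RXR:LXR) or rosiglitazone (RXR:PPARγ). Relative synergistic activation was derived from three independent experiments, each in duplicate; mean reported.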

[6] = biological target: T4, Retinoic acid receptor RXR-gamma (Homo sapiens) (UniProt P48443); experiment: Agonist activity at Gal4-LBD fused RXRgamma (unknown origin) expressed in HEK293T cells at 20 uM after 14 to 16 hrs by dual-Glo luciferase assay
T4 sequence (whole entry): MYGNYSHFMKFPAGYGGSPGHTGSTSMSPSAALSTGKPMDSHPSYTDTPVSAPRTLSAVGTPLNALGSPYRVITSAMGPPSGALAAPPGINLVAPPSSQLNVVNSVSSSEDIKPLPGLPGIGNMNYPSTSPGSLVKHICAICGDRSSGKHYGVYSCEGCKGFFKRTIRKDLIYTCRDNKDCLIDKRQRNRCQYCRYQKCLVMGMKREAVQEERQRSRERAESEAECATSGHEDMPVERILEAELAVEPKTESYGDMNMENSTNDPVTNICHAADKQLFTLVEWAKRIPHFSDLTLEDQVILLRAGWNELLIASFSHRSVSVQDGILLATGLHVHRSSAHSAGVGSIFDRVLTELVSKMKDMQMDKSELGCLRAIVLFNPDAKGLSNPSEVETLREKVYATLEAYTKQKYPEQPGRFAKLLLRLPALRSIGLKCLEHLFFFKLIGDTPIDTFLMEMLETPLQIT

[7] = biological target: T4, Retinoic acid receptor RXR-gamma (Homo sapiens); experiment: Agonist activity at Gal4-LBD fused RXRgamma (unknown origin) expressed in HEK293T cells at 10 uM after 14 to 16 hrs by dual-Glo luciferase assay
[8] = biological target: T4, Retinoic acid receptor RXR-gamma (Homo sapiens); experiment: Agonist activity at Gal4-LBD fused RXRgamma (unknown origin) expressed in HEK293T cells assessed as fold activation at 10 uM after 14 to 16 hrs by dual-Glo luciferase assay relative to untreated control
Procedure, shortened: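 Gal4-hybrid RXRα/β/γ reporter gene assays in HEK293T cells. Fold activation is the maximal fold activation versus 0.1% DMSO.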

Activity [2]	Activity [3]	Activity [4]	Activity [6]	Activity [7]	fold change (FC) [8]	Structure (SMILES)	activity at 10 µM [1] [%]	activity at 10 µM [5] [%]
Active	Active	Active				Cc1cc(-c2cc(C(F)(F)F)cc(C(F)(F)F)c2)ccc1CC(=O)O	63	64
			inactive			Cc1cc(-c2ccc(C(=O)O)cc2)cc(C(C)(C)C)c1		
Active	Active	Active		inactive	1	Cc1cc(-c2cc(C(C)(C)C)cc(C(C)(C)C)c2)ccc1C(=O)O		
